From publication PMC4013422 (Chinese Journal of Cancer, 2011)

Key:
[1] = Plasma half-life from mouse blood samples; format: in vivo; conditions: intraperitoneal
[2] = tested on: skin lesions (basal cell carcinomas) of Krt6a-cre: Ptch1^neo/neo mice; assay: Topical treatment of basal cell carcinomas, tumor area by HE/ImageJ; format: in vivo, mouse
[3] = tested on: Hh target genes in skin of Krt6a-cre: Ptch1^neo/neo mice; assay: Hh target gene expression in treated skin; format: in vivo, mouse; conditions: Figure 5C
How it was run: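 Tumour-bearing transgenic mice received test compound in 70% ethanol, applied topically to the abdominal skin daily for 21 days; 70% ethanol on the mid-belly served as control. Skin halves were frozen at –80°C. TRIzol total RNA (1 µg) was reverse-transcribed. Gene-specific probes were used for qPCR, with triplicate CT values analysed by the comparative CT method, normalised to 18S RNA and expressed relative to a calibrator.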

[4] = tested on: Hh signaling-dependent motor neuron differentiation (E14Tg2a.4 embryonic stem cells); format: cell-based, mouse
How it was run: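 Mouse E14Tg2a.4 ES cells seeded at 5 × 10^5 cells/mL in ES medium without LIF on ultra-low-adhesion plates for 2 days to form embryoid bodies. Motor neurons induced with retinoic acid 100 nmol/L plus purmorphamine 2.5 µmol/L for 5–7 days, with test compound in the induction medium. Read-outs: Hb9 immunofluorescence, and real-time PCR of Hip, FoxA2, Olig2 and Hb9.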

[5] = Solubility in deionized water

Row | Solubility in water [5] | Compound | half-life [1] [h] | Maximum reduction in tumor area ([2]; Cyc treatment group, topical daily for 21 days) | Hedgehog target gene expression (HIP and Ptch1), RT-PCR [3] | IC50 ([4]; Mus musculus, Neuron, read-out: IC50, inhibitory activity for Hh signaling-dependent motor neuron differentiation) [nM] | Effect on motor neuron differentiation / expression of differentiation markers ([4]; compound at 50 nmol/L) | Reduction of tumor area ([2]; KAAD-Cyc (1 µmol/L topical per methods), data not shown)
1 |  | CC1=C2C[C@H]3[C@@H](CC=C4C[C@@H](O)CC[C@@]43C)[C@@H]2CC[C@]12O[C@@H]1C[C@H](C)CN[C@H]1[C@H]2C [Cyc, Cyclopamine] | 1 to 4 | less than 5% | little effects | 300 | no significant effects | 
2 | not water soluble | 3-Keto-N- (aminoethyl-aminocaproyl-dihydro-cinnamoyl) (KAAD)-Cyc [KAAD-Cyc] |  |  |  |  |  | more than half
